{"source": "ChEMBL document CHEMBL1122780", "about": "“Trequinsin, a potent new antihypertensive vasodilator in the series of 2-(arylimino)-3-alkyl-9,10-dimethoxy-3,4,6,7-tetrahydro-2H-py rim ido [6,1-a]isoquinolin-4-ones” (J Med Chem, 1984)", "key": {"Felis catus": {"system": "Felis catus", "assay": "Dose estimated to produce 25 mm Hg fall in mean systemic blood pressure of anesthetized cat at 10 min after administration", "format": "functional"}, "Rattus norvegicus [1]": {"system": "Rattus norvegicus", "assay": "Difference in systolic blood pressure of SH rats observed prior to the first application and 2 hr after the fifth application at the oral dose of 5 mg/kg was expressed as Delta BP", "format": "functional, Artery", "in_short": "(§1)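 Male spontaneously hypertensive rats (Wistar–Okamoto, 250–300 g, 12–16 weeks), conscious. Dosed orally once daily for 5 days in 0.9% NaCl or 0.5% carboxymethylcellulose (10 mL/kg); vehicle control group. Rats warmed at 37–38 °C for 10 min, then systolic pressure taken by tail-cuff (piezoelectric pulse detection). ΔBP = pre-first-dose minus 2 h after fifth dose; mean ± SEM, six animals.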"}, "Rattus norvegicus [2]": {"system": "Rattus norvegicus", "assay": "Difference in systolic blood pressure of SH rats observed prior to the first application and 2 hr after the fifth application at the oral dose of 25 mg/kg was expressed as Delta BP", "format": "functional, Artery", "in_short": "as §1"}}, "data": [{"smiles": "CCc1cccc(C(C)C)c1Nc1cc2n(c(=O)n1)CCc1cc(OC)c(OC)cc1-2.Cl", "values": [{"measurement": "ED25", "setting": "Felis catus", "value": 3, "unit": "mg/kg"}]}, {"smiles": "COc1cc2c(cc1OC)-c1cc(=Nc3c(C)cccc3C(C)C)n(C)c(=O)n1CC2.Cl", "values": [{"measurement": "ED25", "setting": "Felis catus", "value": 1, "unit": "mg/kg"}, {"measurement": "Delta blood pressure", "setting": "Rattus norvegicus [1]", "value": 0, "unit": "mmHg"}]}, {"smiles": "COc1cc2c(cc1OC)-c1cc(Nc3ccccc3Cl)nc(=O)n1CC2.Cl", "values": [{"measurement": "ED25", "setting": "Felis catus", "value": 1.4, "unit": "mg/kg"}, {"measurement": "Delta blood pressure", "setting": "Rattus norvegicus [2]", "value": 0, "unit": "mmHg"}]}, {"smiles": "COc1cc2c(cc1OC)-c1cc(=Nc3ccc(C)cc3C)n(C)c(=O)n1CC2.Cl", "values": [{"measurement": "ED25", "setting": "Felis catus", "value": 10, "unit": "mg/kg"}]}, {"smiles": "COc1cc2c(cc1OC)-c1cc(Nc3c(C)cccc3C(C)(C)C)nc(=O)n1CC2.Cl", "values": [{"measurement": "ED25", "setting": "Felis catus", "value": 1.8, "unit": "mg/kg"}, {"measurement": "Delta blood pressure", "setting": "Rattus norvegicus [2]", "value": 0, "unit": "mmHg"}]}, {"smiles": "CCc1cccc(C(C)CC)c1N=c1cc2n(c(=O)n1C)CCc1cc(OC)c(OC)cc1-2.Cl", "note": "(centres undefined)", "values": [{"measurement": "ED25", "setting": "Felis catus", "value": 3.5, "unit": "mg/kg"}, {"measurement": "Delta blood pressure", "setting": "Rattus norvegicus [2]", "value": -20, "unit": "mmHg"}]}, {"smiles": "COc1cc(Nc2cc3n(c(=O)n2)CCc2cc(OC)c(OC)cc2-3)cc(OC)c1.Cl", "values": [{"measurement": "ED25", "setting": "Felis catus", "value": 3.4, "unit": "mg/kg"}]}, {"smiles": "COc1cc2c(cc1OC)-c1cc(Nc3cc(OC)c(OC)c(OC)c3)nc(=O)n1CC2.Cl", "values": [{"measurement": "ED25", "setting": "Felis catus", "value": 0.8, "unit": "mg/kg"}]}, {"smiles": "COc1cc2c(cc1OC)-c1cc(Nc3c(Cl)cc(Cl)cc3Cl)nc(=O)n1CC2.Cl", "values": [{"measurement": "ED25", "setting": "Felis catus", "value": 0.5, "unit": "mg/kg"}]}, {"smiles": "COc1cc2c(cc1OC)-c1cc(Nc3ccc(C)c(Cl)c3Cl)nc(=O)n1CC2.Cl", "values": [{"measurement": "ED25", "setting": "Felis catus", "value": 5, "unit": "mg/kg"}, {"measurement": "Delta blood pressure", "setting": "Rattus norvegicus [2]", "value": -19, "unit": "mmHg"}]}, {"smiles": "COc1cc2c(cc1OC)-c1cc(Nc3c(C)cccc3C(C)C)nc(=O)n1CC2.Cl", "values": [{"measurement": "ED25", "setting": "Felis catus", "value": 2.2, "unit": "mg/kg"}]}, {"smiles": "COc1cc2c(cc1OC)-c1cc(=Nc3c(F)cccc3F)n(CP(C)(C)=O)c(=O)n1CC2.Cl", "values": [{"measurement": "ED25", "setting": "Felis catus", "value": 0.4, "unit": "mg/kg"}, {"measurement": "Delta blood pressure", "setting": "Rattus norvegicus [2]", "value": 0, "unit": "mmHg"}]}, {"smiles": "CCOc1ccccc1Nc1cc2n(c(=O)n1)CCc1cc(OC)c(OC)cc1-2.Cl", "values": [{"measurement": "ED25", "setting": "Felis catus", "value": 1.2, "unit": "mg/kg"}, {"measurement": "Delta blood pressure", "setting": "Rattus norvegicus [2]", "value": -27, "unit": "mmHg"}]}, {"smiles": "CCOc1ccc(Nc2cc3n(c(=O)n2)CCc2cc(OC)c(OC)cc2-3)cc1.Cl", "values": [{"measurement": "ED25", "setting": "Felis catus", "value": 50, "unit": "mg/kg"}]}, {"smiles": "COc1cc2c(cc1OC)-c1cc(Nc3c(F)cccc3F)nc(=O)n1CC2", "values": [{"measurement": "ED25", "setting": "Felis catus", "value": 3.5, "unit": "mg/kg"}, {"measurement": "Delta blood pressure", "setting": "Rattus norvegicus [2]", "value": 0, "unit": "mmHg"}]}, {"smiles": "COc1cc2c(cc1OC)-c1cc(=Nc3c(C)cccc3C)n(C)c(=O)n1CC2", "values": [{"measurement": "ED25", "setting": "Felis catus", "value": 3.5, "unit": "mg/kg"}]}, {"smiles": "COc1cc2c(cc1OC)-c1cc(Nc3ccc(Cl)cc3Cl)nc(=O)n1CC2", "values": [{"measurement": "ED25", "setting": "Felis catus", "value": 1, "unit": "mg/kg"}, {"measurement": "Delta blood pressure", "setting": "Rattus norvegicus [2]", "value": 0, "unit": "mmHg"}]}, {"smiles": "COc1cc2c(cc1OC)-c1cc(Nc3ccc(C)c(C)c3)nc(=O)n1CC2", "values": [{"measurement": "ED25", "setting": "Felis catus", "value": 10, "unit": "mg/kg"}]}, {"smiles": "COc1cc2c(cc1OC)-c1cc(Nc3cc(C)cc(C)c3)nc(=O)n1CC2", "values": [{"measurement": "ED25", "setting": "Felis catus", "value": 3, "unit": "mg/kg"}]}, {"smiles": "COc1cc2c(cc1OC)-c1cc(=Nc3c(Cl)cc(Cl)cc3Cl)n(C)c(=O)n1CC2", "values": [{"measurement": "ED25", "setting": "Felis catus", "value": 3, "unit": "mg/kg"}, {"measurement": "Delta blood pressure", "setting": "Rattus norvegicus [2]", "value": -21, "unit": "mmHg"}]}, {"smiles": "COc1cc2c(cc1OC)-c1cc(N(CP(C)(C)=O)c3c(F)cccc3F)nc(=O)n1CC2", "values": [{"measurement": "ED25", "setting": "Felis catus", "value": 2.4, "unit": "mg/kg"}, {"measurement": "Delta blood pressure", "setting": "Rattus norvegicus [2]", "value": 0, "unit": "mmHg"}]}, {"smiles": "COc1cc2c(cc1OC)-c1cc(Nc3ccc(O)cc3)nc(=O)n1CC2", "values": [{"measurement": "ED25", "setting": "Felis catus", "value": 10, "unit": "mg/kg"}]}, {"smiles": "COc1cc2c(cc1OC)-c1cc(Nc3ccc(C)cc3C)nc(=O)n1CC2", "values": [{"measurement": "ED25", "setting": "Felis catus", "value": 1, "unit": "mg/kg"}, {"measurement": "Delta blood pressure", "setting": "Rattus norvegicus [2]", "value": -41, "unit": "mmHg"}]}, {"smiles": "COc1cc2c(cc1OC)-c1cc(Nc3ccc(C)c(N)c3)nc(=O)n1CC2", "values": [{"measurement": "ED25", "setting": "Felis catus", "value": 2.4, "unit": "mg/kg"}]}, {"smiles": "CCc1ccccc1Nc1cc2n(c(=O)n1)CCc1cc(OC)c(OC)cc1-2", "values": [{"measurement": "ED25", "setting": "Felis catus", "value": 10, "unit": "mg/kg"}]}, {"smiles": "COc1ccc(OC)c(Nc2cc3n(c(=O)n2)CCc2cc(OC)c(OC)cc2-3)c1", "values": [{"measurement": "ED25", "setting": "Felis catus", "value": 50, "unit": "mg/kg"}]}, {"smiles": "COc1cc2c(cc1OC)-c1cc(N(c3c(C)cc(C)cc3C)C(C)C)nc(=O)n1CC2", "values": [{"measurement": "ED25", "setting": "Felis catus", "value": 0.5, "unit": "mg/kg"}, {"measurement": "Delta blood pressure", "setting": "Rattus norvegicus [1]", "value": -37, "unit": "mmHg"}]}, {"smiles": "COc1cc2c(cc1OC)-c1cc(Nc3ccccc3C(=O)O)nc(=O)n1CC2", "values": [{"measurement": "ED25", "setting": "Felis catus", "value": 50, "unit": "mg/kg"}]}, {"smiles": "COc1cc2c(cc1OC)-c1cc(Nc3c(Cl)cccc3Cl)nc(=O)n1CC2", "values": [{"measurement": "ED25", "setting": "Felis catus", "value": 2, "unit": "mg/kg"}]}, {"smiles": "CCCCN(c1cc2n(c(=O)n1)CCc1cc(OC)c(OC)cc1-2)c1c(C)cc(C)cc1C", "values": [{"measurement": "ED25", "setting": "Felis catus", "value": 0.08, "unit": "mg/kg"}]}, {"smiles": "COc1cc2c(cc1OC)-c1cc(Nc3c(C)cccc3C)nc(=O)n1CC2", "values": [{"measurement": "ED25", "setting": "Felis catus", "value": 0.1, "unit": "mg/kg"}, {"measurement": "Delta blood pressure", "setting": "Rattus norvegicus [1]", "value": -27, "unit": "mmHg"}]}, {"smiles": "COc1cc2c(cc1OC)-c1cc(Nc3ccc(Cl)cc3)nc(=O)n1CC2", "values": [{"measurement": "ED25", "setting": "Felis catus", "value": 50, "unit": "mg/kg"}]}, {"smiles": "COc1cc2c(cc1OC)-c1cc(Nc3cccc(C(F)(F)F)c3)nc(=O)n1CC2", "values": [{"measurement": "ED25", "setting": "Felis catus", "value": 2, "unit": "mg/kg"}]}, {"smiles": "N/N=c1\\[nH][nH]/c(=N\\N)c2ccccc12", "note": "[DIHYDRALAZINE]", "values": [{"measurement": "ED25", "setting": "Felis catus", "value": 1, "unit": "mg/kg"}, {"measurement": "Delta blood pressure", "setting": "Rattus norvegicus [1]", "value": -60, "unit": "mmHg"}]}]}
